Results as given in ChEMBL document CHEMBL1128396, “Synthesis and biological evaluation of a series of new parenteral optically active 3-[[(N-alkylpyridinium-4'-yl)thio]methyl]-2-oxaisocephems” (1995).
≈ marks a conversion by molar mass, not a printed value.

Assays:
Format in all cases: functional
Enterococcus faecalis [1] = test: Antibacterial activity was determined against Enterococcus faecalis ATCC 21212 (Gram-positive)
Method in brief: (§1)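 2-fold agar dilution on Müller-Hinton agar. Overnight broth cultures were diluted to about 10^6 CFU/mL, and 10^4 CFU/spot was applied to plates with graded drug concentrations. Plates were incubated 18 h at 37 °C.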

Pseudomonas aeruginosa = test: Antibacterial activity was determined against Pseudomonas aeruginosa ATCC 10145 (Gram-negative); method in brief: as §1
Staphylococcus aureus [2] = test: Antibacterial activity was determined against Methicillin-resistant Staphylococcus aureus (MRSA) 5038 (Gram-positive)
[3] = test system: Staphylococcus epidermidis; test: Antibacterial activity was determined against Staphylococcus epidermidis ATCC 12228 (Gram-positive); method in brief: as §1
Enterococcus faecalis [4] = test: In vitro antibacterial activity against clinical isolates Enterococcus faecalis was determined; method in brief: as §1
Escherichia coli = test: Antibacterial activity was determined against Escherichia coli NIHJ JC-2 (Gram-negative); method in brief: as §1
Mus musculus [5] = test: Antibacterial activity was determined against Enterococcus faecalis C 0063 at a challenge dose of 7.00*10e7 (cells/mouse) administered subcutaneously; details: sc
Method in brief: (§2)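 Cultures were grown overnight at 37 °C in tryptic soy broth (S. aureus, MRSA, E. faecalis) or Müller-Hinton broth (E. coli, S. pneumoniae). Graded doses were given subcutaneously 1 h post-infection. ED50 was calculated by probit from day-7 survival, with 95% confidence limits.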

Staphylococcus aureus [6] = test: In vitro antibacterial activity against clinical isolates methicillin-resistant Staphylococcus aureus was determined
Method in brief: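 2-fold agar dilution on Müller-Hinton agar. Overnight broth cultures were diluted to about 10^6 CFU/mL, and 10^4 CFU/spot was applied to plates with graded drug concentrations.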

Staphylococcus aureus [7] = test: Antibacterial activity was determined against Staphylococcus aureus FDA 209P (Gram-positive); method in brief: as §1
Staphylococcus aureus [8] = test: […] was determined against MRSA 5120
Streptococcus pneumoniae = test: In vitro antibacterial activity against clinical isolates Ampicillin-insensitive Streptococcus pneumoniae was determined; method in brief: as §1
Mus musculus [9] = test: Antibacterial activity was determined against Staphylococcus aureus Smith at a challenge dose of 1.32*10e7 (cells/mouse) administered subcutaneously (value in parentheses indicates 95% CL); details: sc
Method in brief: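 Cultures were grown overnight at 37 °C in tryptic soy broth (S. aureus, MRSA, E. faecalis) or Müller-Hinton broth (E. coli, S. pneumoniae). Graded doses were given subcutaneously 1 h post-infection.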

Serratia marcescens = test: Antibacterial activity was determined against Serratia marcescens ATCC 12648 (Gram-negative); method in brief: as §1
Mus musculus [10] = test: Antibacterial activity was determined against Escherichia coli 29 at a challenge dose of 1.35*10e6 (cells/mouse) administered subcutaneously; details: sc; method in brief: as §2
Mus musculus [11] = test: Antibacterial activity was determined against MRSA 5120 at a challenge dose of 7.6*10e7 (cells/mouse) administered subcutaneously; details: sc; method in brief: as §2
Klebsiella pneumoniae = test: Antibacterial activity was determined against Klebsiella pneumoniae NCTC 9632 (Gram-negative); method in brief: as §1
Mus musculus [12] = test: Antibacterial activity was determined against Staphylococcus aureus Smith at a challenge dose of 1.32*10e7 (cells/mouse) administered subcutaneously; details: sc; method in brief: as §2
Mus musculus [13] = test: Antibacterial activity was determined against MRSA 5038 at a challenge dose of 1.00*10e7 (cells/mouse) administered subcutaneously; details: sc; method in brief: as §2
Mus musculus [14] = test: Antibacterial activity was determined against Streptococcus pneumoniae C 0096 at a challenge dose of 1.60*10e2 (cells/mouse) administered subcutaneously; details: sc; method in brief: as §2

CO/N=C(\C(=O)N[C@@H]1C(=O)N2C(C(=O)[O-])=C(C[n+]3cccc4c3CCC4)CS[C@H]12)c1csc(N)n1 [CEFPIROME] gave an MIC (Enterococcus faecalis [1]) of 25 µg/mL (≈ 48.6 µM), an MIC (Pseudomonas aeruginosa) of 6.25 µg/mL (≈ 12.1 µM) and an MIC (Staphylococcus aureus [2]) of 100 µg/mL (≈ 194 µM). It also gave an MIC [3] of 0.39 µg/mL (≈ 0.758 µM), an MIC50 (Enterococcus faecalis [4]) of 50 µg/mL (≈ 97.2 µM) and an MIC80 (Enterococcus faecalis [4]) of 100 µg/mL (≈ 194 µM). The MIC90 (Enterococcus faecalis [4]) was 100 µg/mL (≈ 194 µM), the MIC (Escherichia coli) was 0.05 µg/mL (≈ 0.0972 µM) and the ED50 (Mus musculus [5]) was greater than 100 mg/kg. It also gave an MIC50 (Staphylococcus aureus [6]) of 50 µg/mL (≈ 97.2 µM), an MIC80 (Staphylococcus aureus [6]) of 100 µg/mL (≈ 194 µM) and an MIC90 (Staphylococcus aureus [6]) of 100 µg/mL (≈ 194 µM). The MIC (Staphylococcus aureus [7]) was 0.39 µg/mL (≈ 0.758 µM), the MIC (Staphylococcus aureus [8]) was 50 µg/mL (≈ 97.2 µM) and the MIC50 (Streptococcus pneumoniae) was 0.39 µg/mL (≈ 0.758 µM). It also gave an MIC80 (Streptococcus pneumoniae) of 0.78 µg/mL (≈ 1.52 µM), an MIC90 (Streptococcus pneumoniae) of 0.78 µg/mL (≈ 1.52 µM) and an ED50 (Mus musculus [9]) of 1.72 mg/kg. For the same compound, the MIC (Serratia marcescens) was 0.2 µg/mL (≈ 0.389 µM), the ED50 (Mus musculus [10]) was 0.64 mg/kg and the ED50 (Mus musculus [11]) was 27.7 mg/kg. The MIC (Klebsiella pneumoniae) was 0.05 µg/mL (≈ 0.0972 µM).
With CC(=O)C[n+]1ccc(SCC2=C(C(=O)O)N3C(=O)[C@@H](NC(=O)/C(=N\OC4CCCC4)c4csc(N)n4)[C@H]3CO2)cc1.O=S(=O)([O-])O the MIC (Enterococcus faecalis [1]) was 0.78 µg/mL, the MIC (Pseudomonas aeruginosa) was 6.25 µg/mL and the MIC (Staphylococcus aureus [2]) was 6.25 µg/mL. It also gave an MIC [3] of 0.2 µg/mL, an ED50 (Mus musculus [12]) of 0.18 mg/kg and an MIC (Escherichia coli) of 0.39 µg/mL. For the same compound, the ED50 (Mus musculus [13]) was 2.76 mg/kg, the MIC (Staphylococcus aureus [7]) was 0.2 µg/mL and the MIC (Serratia marcescens) was 0.78 µg/mL. It also gave an MIC (Klebsiella pneumoniae) of 0.39 µg/mL.
Compound CNC(=O)C[n+]1ccc(SCC2=C(C(=O)O)N3C(=O)[C@@H](NC(=O)/C(=N\OC4CCCC4)c4csc(N)n4)[C@H]3CO2)cc1.O=S(=O)([O-])O has an MIC (Enterococcus faecalis [1]) of 1.56 µg/mL, an MIC (Pseudomonas aeruginosa) of 12.5 µg/mL and an MIC (Staphylococcus aureus [2]) of 6.25 µg/mL. It also gave an MIC [3] of 0.2 µg/mL, an ED50 (Mus musculus [12]) of 0.18 mg/kg and an MIC (Escherichia coli) of 0.78 µg/mL. For the same compound, the ED50 (Mus musculus [13]) was 2.27 mg/kg, the MIC (Staphylococcus aureus [7]) was 0.2 µg/mL and the MIC (Serratia marcescens) was 1.56 µg/mL. It also gave an MIC (Klebsiella pneumoniae) of 0.39 µg/mL.
CO[C@@]1(NC(=O)CSC(F)F)C(=O)N2C(C(=O)O)=C(CSc3nnnn3CCO)CO[C@@H]21 [FLOMOXEF] gave an MIC (Enterococcus faecalis [1]) of 100 µg/mL (≈ 201 µM), an MIC (Pseudomonas aeruginosa) greater than 100 µg/mL and an MIC (Staphylococcus aureus [2]) of 50 µg/mL (≈ 101 µM). The MIC [3] was 0.39 µg/mL (≈ 0.786 µM), the MIC50 (Enterococcus faecalis [4]) was greater than 100 µg/mL and the MIC80 (Enterococcus faecalis [4]) was greater than 100 µg/mL. For the same compound, the MIC90 (Enterococcus faecalis [4]) was greater than 100 µg/mL, the MIC (Escherichia coli) was 0.1 µg/mL (≈ 0.201 µM) and the ED50 (Mus musculus [5]) was greater than 200 mg/kg. The MIC50 (Staphylococcus aureus [6]) was 25 µg/mL (≈ 50.4 µM), the MIC80 (Staphylococcus aureus [6]) was 100 µg/mL (≈ 201 µM) and the MIC90 (Staphylococcus aureus [6]) was 100 µg/mL (≈ 201 µM). For the same compound, the MIC (Staphylococcus aureus [7]) was 0.39 µg/mL (≈ 0.786 µM), the MIC (Staphylococcus aureus [8]) was 25 µg/mL (≈ 50.4 µM) and the MIC50 (Streptococcus pneumoniae) was 3.13 µg/mL (≈ 6.3 µM). It also gave an MIC80 (Streptococcus pneumoniae) of 6.25 µg/mL (≈ 12.6 µM), an MIC90 (Streptococcus pneumoniae) of 6.25 µg/mL (≈ 12.6 µM) and an MIC (Serratia marcescens) of 0.78 µg/mL (≈ 1.57 µM). It also gave an ED50 (Mus musculus [10]) of 0.43 mg/kg, an ED50 (Mus musculus [14]) of 18.6 mg/kg and an ED50 (Mus musculus [11]) of 8.52 mg/kg. It also gave an MIC (Klebsiella pneumoniae) of 0.1 µg/mL (≈ 0.201 µM).
